Measurements reported in ChEMBL document CHEMBL1123208, “Quantitative structure-activity relationship of the mutagenicity of substituted N-nitroso-N-benzylmethylamines: possible implications for carcinogenicity” (J Med Chem, 1986).

Tests used:
[1] = Concentration in nmol/plate to induce 50 revertants/plate.; format: ADME
How it was run: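 Ames plate incorporation, S. typhimurium TA 1535, Aroclor-induced male hamster liver S9; duplicate plates, 10-point range 1–1000 µg/plate; 37 °C, 48 h; revertants counted by hand tally. Potency index: concentration (nmol/plate) inducing 50 revertants/plate, taken from linear portion of dose–response curve.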

Salmonella typhimurium [2] = assay: Mutagenicity against Salmonella tester strain TA 1535 without hamster S9 mix (3 mg/plate) in cells.; format: functional, Salmonella enterica subsp. enterica serovar Typhimurium
Salmonella typhimurium [3] = assay: compound was tested for mutagenicity against Salmonella tester strain TA 1535 with hamster S9 mix (3 mg/plate) in cells at dose of 1000 ug; format: functional, Salmonella enterica subsp. enterica serovar Typhimurium
How it was run: (§1)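 Plate incorporation assay in S. typhimurium TA 1535 with Aroclor-induced male hamster liver S9 (3 mg/plate). Compound in Me2SO, 1–1000 µg/plate, duplicate plates, mean revertants/plate; incubated 37 °C for 48 h, colonies hand-counted. Positive if two consecutive doses gave revertants more than twice the concurrent control mean.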

Salmonella typhimurium [4] = assay: compound was tested for mutagenicity against Salmonella tester strain TA 1535 with hamster S9 mix (3 mg/plate) in cells at dose of 100 ug; format: functional, Salmonella enterica subsp. enterica serovar Typhimurium; how it was run: as §1
Salmonella typhimurium [5] = assay: compound was tested for mutagenicity against Salmonella tester strain TA 1535 with hamster S9 mix (3 mg/plate) in cells at dose of 10 ug; format: functional, Salmonella enterica subsp. enterica serovar Typhimurium; how it was run: as §1
Salmonella typhimurium [6] = assay: compound was tested for mutagenicity against Salmonella tester strain TA 1535 with hamster S9 mix (3 mg/plate) in cells at dose of 1 ug; format: functional, Salmonella enterica subsp. enterica serovar Typhimurium; how it was run: as §1
Salmonella typhimurium [7] = assay: compound was tested for mutagenicity against Salmonella tester strain TA 1535 with hamster S9 mix (3 mg/plate) in cells at dose of 2.5 ug; format: functional, Salmonella enterica subsp. enterica serovar Typhimurium; how it was run: as §1
Salmonella typhimurium [8] = assay: compound was tested for mutagenicity against Salmonella tester strain TA 1535 with hamster S9 mix (3 mg/plate) in cells at dose of 250 ug; format: functional, Salmonella enterica subsp. enterica serovar Typhimurium; how it was run: as §1
Salmonella typhimurium [9] = assay: compound was tested for mutagenicity against Salmonella tester strain TA 1535 with hamster S9 mix (3 mg/plate) in cells at dose of 25 ug; format: functional, Salmonella enterica subsp. enterica serovar Typhimurium; how it was run: as §1
Salmonella typhimurium [10] = assay: compound was tested for mutagenicity against Salmonella tester strain TA 1535 with hamster S9 mix (3 mg/plate) in cells at dose of 500 ug; format: functional, Salmonella enterica subsp. enterica serovar Typhimurium; how it was run: as §1
Salmonella typhimurium [11] = assay: compound was tested for mutagenicity against Salmonella tester strain TA 1535 with hamster S9 mix (3 mg/plate) in cells at dose of 5 ug; format: functional, Salmonella enterica subsp. enterica serovar Typhimurium; how it was run: as §1
Salmonella typhimurium [12] = assay: compound was tested for mutagenicity against Salmonella tester strain TA 1535 with out hamster S9 mix (3 mg/plate) in cells at dose of 1000 ug; format: functional, Salmonella enterica subsp. enterica serovar Typhimurium
How it was run: (§2)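 Plate incorporation assay in S. typhimurium TA 1535 without S9 activation. Compound in Me2SO, 1–1000 µg/plate, duplicate plates, mean revertants/plate; incubated 37 °C for 48 h, colonies hand-counted. Positive if two consecutive doses gave revertants more than twice the concurrent control mean.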

Salmonella typhimurium [13] = assay: compound was tested for mutagenicity against Salmonella tester strain TA 1535 with out hamster S9 mix (3 mg/plate) in cells at dose of 100 ug; format: functional, Salmonella enterica subsp. enterica serovar Typhimurium; how it was run: as §2
Salmonella typhimurium [14] = assay: compound was tested for mutagenicity against Salmonella tester strain TA 1535 with out hamster S9 mix (3 mg/plate) in cells at dose of 10 ug; format: functional, Salmonella enterica subsp. enterica serovar Typhimurium; how it was run: as §2
Salmonella typhimurium [15] = assay: compound was tested for mutagenicity against Salmonella tester strain TA 1535 with hamster S9 mix (3 mg/plate) in cells.; format: functional, Salmonella enterica subsp. enterica serovar Typhimurium; how it was run: as §1
Salmonella typhimurium [16] = assay: compound was tested for mutagenicity against Salmonella tester strain TA 1535 with hamster S9 mix (3 mg/plate) in cells. Activity expressed as no. of cells; format: functional, Salmonella enterica subsp. enterica serovar Typhimurium; how it was run: as §1
Salmonella typhimurium [17] = assay: compound was tested for mutagenicity against Salmonella tester strain TA 1535 with out hamster S9 mix (3 mg/plate) in cells.; format: functional, Salmonella enterica subsp. enterica serovar Typhimurium; how it was run: as §2
Salmonella typhimurium [18] = assay: compound was tested for mutagenicity against Salmonella tester strain TA 1535 with out hamster S9 mix (3 mg/plate) in cells at dose of 1 ug; format: functional, Salmonella enterica subsp. enterica serovar Typhimurium; how it was run: as §2
Salmonella typhimurium [19] = assay: compound was tested for mutagenicity against Salmonella tester strain TA 1535 with out hamster S9 mix (3 mg/plate) in cells at dose of 2.5 ug; format: functional, Salmonella enterica subsp. enterica serovar Typhimurium; how it was run: as §2
Salmonella typhimurium [20] = assay: compound was tested for mutagenicity against Salmonella tester strain TA 1535 with out hamster S9 mix (3 mg/plate) in cells at dose of 250 ug; format: functional, Salmonella enterica subsp. enterica serovar Typhimurium; how it was run: as §2
Salmonella typhimurium [21] = assay: compound was tested for mutagenicity against Salmonella tester strain TA 1535 with out hamster S9 mix (3 mg/plate) in cells at dose of 25 ug; format: functional, Salmonella enterica subsp. enterica serovar Typhimurium; how it was run: as §2
Salmonella typhimurium [22] = assay: compound was tested for mutagenicity against Salmonella tester strain TA 1535 with out hamster S9 mix (3 mg/plate) in cells at dose of 500 ug; format: functional, Salmonella enterica subsp. enterica serovar Typhimurium; how it was run: as §2
Salmonella typhimurium [23] = assay: (§3) compound was tested for mutagenicity against Salmonella tester strain TA 1535 with out hamster S9 mix (3 mg/plate) in cells at dose of 50 ug; format: functional, Salmonella enterica subsp. enterica serovar Typhimurium; how it was run: as §2
Salmonella typhimurium [24] = assay: compound was tested for mutagenicity against Salmonella tester strain TA 1535 with out hamster S9 mix (3 mg/plate) in cells at dose of 5 ug; format: functional, Salmonella enterica subsp. enterica serovar Typhimurium; how it was run: as §2
Salmonella typhimurium [25] = assay: compound was tested for mutagenicity against Salmonella tester strain TA 1535 with hamster S9 mix (3 mg/plate) in cells at dose of 50 ug; format: functional, Salmonella enterica subsp. enterica serovar Typhimurium; how it was run: as §1
Cricetinae gen. sp. = assay: as §3; format: functional; how it was run: as §2
Salmonella typhimurium [26] = assay: compound was tested for mutagenicity against Salmonella tester strain TA 1535 with hamster S9 mix (3 mg/plate) in cells at dose of 500 ug
Salmonella typhimurium [27] = assay: compound was tested for mutagenicity against Salmonella tester strain TA 1535 with out hamster S9 mix (3 mg/plate) in cells at dose of 500 ug

## CN(Cc1ccc(Br)cc1)N=O
[1]
  Log 1/C: -1.998
Salmonella typhimurium [2]
  Activity: 12
Salmonella typhimurium [3]
  No. of revertants per plate: 201
Salmonella typhimurium [4]
  No. of revertants per plate: 64
Salmonella typhimurium [5]
  No. of revertants per plate: 14
Salmonella typhimurium [6]
  No. of revertants per plate: 12
Salmonella typhimurium [7]
  No. of revertants per plate: 12
Salmonella typhimurium [8]
  No. of revertants per plate: 155
Salmonella typhimurium [9]
  No. of revertants per plate: 21
Salmonella typhimurium [10]
  No. of revertants per plate: 183
Salmonella typhimurium [11]
  No. of revertants per plate: 15
Salmonella typhimurium [12]
  No. of revertants per plate: 15
Salmonella typhimurium [13]
  No. of revertants per plate: 16
Salmonella typhimurium [14]
  No. of revertants per plate: 18
Salmonella typhimurium [15]
  Activity: 13
Salmonella typhimurium [16]
  Activity: 17
Salmonella typhimurium [17]
  Activity: 14
Salmonella typhimurium [18]
  No. of revertants per plate: 14
Salmonella typhimurium [19]
  No. of revertants per plate: 13
Salmonella typhimurium [20]
  No. of revertants per plate: 11
Salmonella typhimurium [21]
  No. of revertants per plate: 14
Salmonella typhimurium [22]
  No. of revertants per plate: 13
Salmonella typhimurium [23]
  No. of revertants per plate: 10
Salmonella typhimurium [24]
  No. of revertants per plate: 21
Salmonella typhimurium [25]
  No. of revertants per plate: 32

## CN(Cc1ccc(Cl)cc1)N=O
[1]
  Log 1/C: -1.933
Salmonella typhimurium [2]
  Activity: 22
Salmonella typhimurium [3]
  No. of revertants per plate: 192
Salmonella typhimurium [4]
  No. of revertants per plate: 136
Salmonella typhimurium [5]
  No. of revertants per plate: 24
Salmonella typhimurium [6]
  No. of revertants per plate: 18
Salmonella typhimurium [7]
  No. of revertants per plate: 19
Salmonella typhimurium [8]
  No. of revertants per plate: 221
Salmonella typhimurium [9]
  No. of revertants per plate: 42
Salmonella typhimurium [10]
  No. of revertants per plate: 166
Salmonella typhimurium [11]
  No. of revertants per plate: 21
Salmonella typhimurium [12]
  No. of revertants per plate: 17
Salmonella typhimurium [13]
  No. of revertants per plate: 19
Salmonella typhimurium [14]
  No. of revertants per plate: 18
Salmonella typhimurium [15]
  Activity: 22
Salmonella typhimurium [16]
  Activity: 23
Salmonella typhimurium [17]
  Activity: 19
Salmonella typhimurium [18]
  No. of revertants per plate: 17
Salmonella typhimurium [19]
  No. of revertants per plate: 16
Salmonella typhimurium [20]
  No. of revertants per plate: 19
Salmonella typhimurium [21]
  No. of revertants per plate: 21
Salmonella typhimurium [22]
  No. of revertants per plate: 24
Salmonella typhimurium [23]
  No. of revertants per plate: 19
Salmonella typhimurium [24]
  No. of revertants per plate: 14
Salmonella typhimurium [25]
  No. of revertants per plate: 77

## CN(Cc1ccccc1)N=O
[1]
  Log 1/C: -3.416
Cricetinae gen. sp.
  No. of revertants per plate: 14
Salmonella typhimurium [2]
  Activity: 19
Salmonella typhimurium [26]
  No. of revertants per plate: 60
Salmonella typhimurium [27]
  No. of revertants per plate: 17

## COc1ccc(CN(C)N=O)cc1
Salmonella typhimurium [2]
  Activity: 12
Salmonella typhimurium [26]
  No. of revertants per plate: 24
Salmonella typhimurium [27]
  No. of revertants per plate: 15

## COC(=O)c1ccc(CN(C)N=O)cc1
Salmonella typhimurium [2]
  Activity: 14
Salmonella typhimurium [26]
  No. of revertants per plate: 18
Salmonella typhimurium [27]
  No. of revertants per plate: 15

## CN(Cc1cccc(C(F)(F)F)c1)N=O
[1]
  Log 1/C: -1.961
Salmonella typhimurium [2]
  Activity: 21
Salmonella typhimurium [26]
  No. of revertants per plate: 127
Salmonella typhimurium [27]
  No. of revertants per plate: 18

## CN(Cc1ccc(C#N)cc1)N=O
[1]
  Log 1/C: -2.78
Salmonella typhimurium [2]
  Activity: 15
Salmonella typhimurium [26]
  No. of revertants per plate: 180
Salmonella typhimurium [27]
  No. of revertants per plate: 12

## CN(Cc1cccc([N+](=O)[O-])c1)N=O
[1]
  Log 1/C: -1.796

## Cc1cccc(CN(C)N=O)c1
[1]
  Log 1/C: -3.039
Salmonella typhimurium [2]
  Activity: 16
Salmonella typhimurium [26]
  No. of revertants per plate: 106
Salmonella typhimurium [27]
  No. of revertants per plate: 14

## CN(Cc1cccc(Cl)c1)N=O
[1]
  Log 1/C: -1.512
Salmonella typhimurium [2]
  Activity: 17
Salmonella typhimurium [26]
  No. of revertants per plate: 215
Salmonella typhimurium [27]
  No. of revertants per plate: 15

## CN(Cc1cccc(Br)c1)N=O
[1]
  Log 1/C: -1.552
Salmonella typhimurium [2]
  Activity: 11
Salmonella typhimurium [26]
  No. of revertants per plate: 223
Salmonella typhimurium [27]
  No. of revertants per plate: 11

## COc1cccc(CN(C)N=O)c1
[1]
  Log: -1.886 (degrees C)-1
Salmonella typhimurium [2]
  Activity: 25
Salmonella typhimurium [26]
  No. of revertants per plate: 145
Salmonella typhimurium [27]
  No. of revertants per plate: 18

## CN(Cc1ccc(F)cc1)N=O
[1]
  Log 1/C: -2.969
Salmonella typhimurium [2]
  Activity: 15
Salmonella typhimurium [3]
  No. of revertants per plate: 126
Salmonella typhimurium [4]
  No. of revertants per plate: 71
Salmonella typhimurium [5]
  No. of revertants per plate: 22
Salmonella typhimurium [6]
  No. of revertants per plate: 15
Salmonella typhimurium [7]
  No. of revertants per plate: 15
Salmonella typhimurium [8]
  No. of revertants per plate: 71
Salmonella typhimurium [9]
  No. of revertants per plate: 27
Salmonella typhimurium [10]
  No. of revertants per plate: 94
Salmonella typhimurium [11]
  No. of revertants per plate: 21
Salmonella typhimurium [12]
  No. of revertants per plate: 15
Salmonella typhimurium [13]
  No. of revertants per plate: 22
Salmonella typhimurium [14]
  No. of revertants per plate: 17
Salmonella typhimurium [15]
  Activity: 24
Salmonella typhimurium [16]
  Activity: 19
Salmonella typhimurium [17]
  Activity: 8
Salmonella typhimurium [18]
  No. of revertants per plate: 18
Salmonella typhimurium [19]
  No. of revertants per plate: 8
Salmonella typhimurium [20]
  No. of revertants per plate: 11
Salmonella typhimurium [21]
  No. of revertants per plate: 20
Salmonella typhimurium [22]
  No. of revertants per plate: 19
Salmonella typhimurium [23]
  No. of revertants per plate: 16
Salmonella typhimurium [24]
  No. of revertants per plate: 21
Salmonella typhimurium [25]
  No. of revertants per plate: 39

## CN(Cc1cccc(C#N)c1)N=O
[1]
  Log 1/C: -2.139
Salmonella typhimurium [2]
  Activity: 14
Salmonella typhimurium [26]
  No. of revertants per plate: 185
Salmonella typhimurium [27]
  No. of revertants per plate: 3053

## CN(Cc1ccc(C(=O)O)cc1)N=O
Salmonella typhimurium [2]
  Activity: 13
Salmonella typhimurium [26]
  No. of revertants per plate: 15
Salmonella typhimurium [27]
  No. of revertants per plate: 21

## CN(Cc1ccc([N+](=O)[O-])cc1)N=O
[1]
  Log 1/C: -2.202
Salmonella typhimurium [2]
  Activity: 19
Salmonella typhimurium [26]
  No. of revertants per plate: 176
Salmonella typhimurium [27]
  No. of revertants per plate: 23
